Our source for the EBV-EA activation, Survival and Activity values is ChEMBL document CHEMBL1147206, “Synthetic cinnamylphenol derivatives as cancer chemopreventive agents” (2007).

For assay [1], the system named is Human gammaherpesvirus 4. Briefly: TPA-induced EBV early antigen activation in Raji cells at 16 nmol relative to control.
Assay [2] has as its system Raji. As to the kind of experiment: Survival of Raji cells at 3.2 nmol by trypan blue staining method. It is filed as functional, Homo sapiens. Put shortly: (§1)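 Raji cells (EBV genome-carrying, non-producer) grown to 10⁶ cells/mL, centrifuged, resuspended in RPMI 1640 with 10% FCS, 4 mM n-butyric acid and 32 pmol TPA (20 ng/mL), plus test compound in DMSO (32, 16, 3.2 or 0.32 nmol; 1000–10 mol ratio/TPA). Incubated 37 °C, 48 h; viability counted by hemocytometer with Trypan Blue; ≥60% survival required.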

For assay [3], the system named is Raji. As to the kind of experiment: Survival of Raji cells at 0.32 nmol by trypan blue staining method. The assay is classed as functional, Homo sapiens. The gist of the method: as §1
Assay [4] has as its system Raji. Briefly: Survival of Raji cells at 16 nmol by trypan blue staining method. It is filed as functional, Homo sapiens. The gist of the method: as §1
The test system of assay [5] is Human gammaherpesvirus 4. As to the kind of experiment: TPA-induced EBV early antigen activation in Raji cells at 0.32 nmol relative to control.
For assay [6], the species on record is Mus musculus. As to the kind of experiment: Inhibition of TPA-induced skin tumor in SENCAR mouse assessed as reduction of skin papilloma at 85 nmol after 20 weeks. The assay is classed as functional. Further details: scale not given: the % may be the effect or the level left.
The species named for assay [7] is Mus musculus. As to the kind of experiment: Inhibition of TPA-induced skin tumor in SENCAR mouse assessed as reduction of skin papilloma at 85 nmol after 10 weeks. The assay is classed as functional. Details: scale not given: the % may be the effect or the level left.
Assay [8] relates to Human gammaherpesvirus 4. As to the kind of experiment: TPA-induced EBV early antigen activation in Raji cells at 3.2 nmol relative to control.
For assay [9], the system named is Raji. As to the kind of experiment: Survival of Raji cells at 32 nmol by trypan blue staining method. The assay is classed as functional, Homo sapiens. The gist of the method:
as §1

Assay [10] has as its system Human gammaherpesvirus 4. As to the kind of experiment: TPA-induced EBV early antigen activation in Raji cells at 32 nmol relative to control.

As to `COc1cc(/C=C/Cc2ccc(OC)c(OCC=C(C)C)c2O)ccc1OCC=C(C)C`, the EBV-EA activation in assay [1] is 27.5%; in assay [5], 89.1%; in assay [8], 68.6%; in assay [10], 0%. Moreover, the Survival is listed as >80% in assay [2], >80% in assay [3], >80% in [4] and 70% in assay [9]. Besides, the Activity in [6] worked out at 53%; in assay [7], 87%.

For `COc1c(C/C=C/c2ccccc2)ccc(OCC=C(C)C)c1OCC=C(C)C`, the EBV-EA activation is given as 22.6% in assay [1], 88.9% in assay [5], 64.5% in assay [8] and 0% in assay [10]. Moreover, the Survival in assay [2] was >80%; in [3], >80%; in [4], >80%; in [9] it was 70%. Also, in assay [6], the Activity is 30%.

With `COc1c(C/C=C/c2ccccc2)ccc(O)c1O` [HYDROXYOBUSTYRENE], the EBV-EA activation in [1] was 41.3%; in assay [5] it was 100%; in assay [8], 71%; in [10], 10.2%. The Survival in assay [2] is given as >80%; in [3] it was >80%; in [4] it was >80%; in assay [9], 60%.
